Screening results as filed in PubChem.
Hits are enriched below; roughly 3% of the tested compounds scored in any of these assays.
DDE Tn6 FP inh: DD(E)-Tn6 binding inhibition, primary FP screen; AID 720509; inhibition, % at 8.3 µM; P02675; 370,000 tested, 0.21% active; Fibrin DD(E) TRITC-Tn6 fluorescence polarization displacement;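 active means inhibition above a per-campaign cutoff: mean of compounds within control limits plus 3 SD, cut at about 15% in these data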
NRP1-CendR mod: modulators of CendR peptide binding to human neuropilin-1. O14786. FAM-RPARPAR peptide binding to NRP-1, fluorescence polarization. inhibition, % at 25 µM. 360,000 tested, 0.85% active. AID 602438;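 active means inhibition or corrected inhibition above about 18%, plus a signal ratio from 0.5 to 1.5, limit read from the data, passing the limit was not always enough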
proKLK7 act: proKLK7 (human) activation, primary screen. P49862. purified proKLK7, EDANS-DABCYL substrate fluorescence; 100% is mature enzyme control, 0% vehicle. activation, % at 7 µM. 370,000 tested, 0.9% active. AID 652039;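 active means activation above the mean of all tested compounds plus 3 SD, computed per campaign excluding outliers beyond control limits, cut at about 13% in these data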
Tn7 DDE FP: disrupts Tn7 cyclic peptide binding to fibrin D-Dimer-E complex; FP displacement of FITC-Tn7 peptide from fibrin DD(E); 0% = median of compound wells per plate; inhibition, % at 8.3 µM; 370,000 tested, 0.13% active; AID 720508;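 active means inhibition above the mean of compounds falling within the control limits plus 3 SD of them, cut at about 14% in these data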
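Test system – human fibrin DD(E) · Times – 10 min preincubation, 3 h with tracer, room temperature · Detection – fluorescence polarization of the labelled Tn7 tracer · Measure – percent inhibition normalized to high-control wells · Benchmarks – high control wells with 10 µM unlabelled Aha-Tn7 peptide (full inhibition) · Repeats – singlicate testing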
PLCg1 inh: blocks human PLC-gamma1 enzyme activity; inhibition, % at 12.2 µM; AID 720700; 370,000 tested, 0.84% active; purified PLC-gamma1, fluorogenic substrate, fluorescence; in the data active means inhibition above about 9.5%
PLCb3 inh: blocks human PLC-beta3 enzyme activity; Q01970; Purified PLC-beta3, fluorogenic substrate, fluorescence; inhibition, % at 12.2 µM; 370,000 tested, 0.18% active; in the data active means inhibition above about 11%
proKLK7 act conf: confirmation of human kallikrein-7 zymogen activators | shares compounds with proKLK7 act | AID 686949 | 3,200 tested, 68% active | purified proKLK7, EDANS-DABCYL substrate fluorescence; scaled: vehicle 0, mature enzyme 100 | activation, % at 7 µM;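 active means activation, as change over the incubation, above the mean of all tested compounds plus 3 SD, cut at about 13% in these data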
EDANS interfere: counter-screen for kallikrein-7 activators: EDANS-DABCYL optical interference; shares compounds with proKLK7 act; EDANS-DABCYL substrate fluorescence interference, no enzyme, 4 h; solvent 0%, active enzyme control 100%; 3,200 tested, 80% active; activation, % at 7 µM;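 active means activation above the all-compound mean plus 3 SD, ignoring values outside control-based bounds, cut at about 4.8% in these data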;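 further: value is the 4 h activation minus the activation read at time zero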
EDANS interf: counter-screen for kallikrein-7 activators: EDANS-DABCYL interference, dose response; shares compounds with proKLK7 act; EDANS-DABCYL peptide fluorescence interference, no enzyme; EC50, µM; 250 tested, 20% active;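 active means compounds that raise the fluorescence signal in this interference counterscreen, with EC50 at or below 10 µM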;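 further: intact quenched peptide substrate alone read at 355 nm excitation and 520 nm emission; signal is fluorescence gain from T0 to T4 after four hours at room temperature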
A number is an active result; n = inactive; x = not tested or not shown.

SMILES | DDE Tn6 FP inh | NRP1-CendR mod | proKLK7 act | Tn7 DDE FP | PLCg1 inh | PLCb3 inh | proKLK7 act conf | EDANS interfere | others
COc1ccc(-c2nc3ccccn3c2C=O)cc1 | n | n | n | n | n | n | x | x
c1ccc(-c2c[nH]c3ccc(OCCN4CCOCC4)c(-c4ccccc4)c23)cc1 | n | x | n | n | n | n | x | x
O=C(Oc1ccc2c3c(c(=O)oc2c1)CCCC3)c1ccco1 | n | n | 295 | n | n | n | 639 | 631
Cc1oc2c(CN3CCCCC3)c(O)ccc2c(=O)c1-c1ccc(Br)cc1 | n | n | 25 | n | n | n | 21 | 17 | EDANS interf=n
COc1ccc(OC)c(/C=C/C(=O)OCC(=O)N2C(C)CCCC2C)c1 (configuration not stated) | n | n | 13 | n | n | n | 13 | 15
c1coc(-c2nc3nc4ccccc4nc3n2CC2CCCO2)c1 (configuration not stated) | n | n | 22 | n | n | n | n | 13
CN1C2CCCC1CC(NC(=O)c1nn(C)c3ccccc13)C2 (configuration not stated) | n | x | n | n | n | n | x | x
COC(=O)c1cc(C(c2ccccc2O)C2CCC(C)(C)O2)n2ccccc12 (configuration not stated) | n | x | 36 | n | n | n | n | n
O=c1oc2cc(O)ccc2c2oc3cc(O)ccc3c12 | n | n | 72 | n | n | n | 62 | 72
CCC(C)NC(=O)c1cc2c(=O)n3cccc(C)c3nc2s1 (configuration not stated) | n | n | 20 | n | n | n | 18 | n | EDANS interf=n
CS(=O)(=O)Nc1ccc(C2=NN(C(=O)CCCC(=O)O)C(c3cccs3)C2)cc1 (configuration not stated) | n | n | 26 | n | n | n | 48 | 74
CCOC(=O)Nc1ccc2c(COC(=O)CNS(=O)(=O)c3ccc(NC(C)=O)cc3)cc(=O)oc2c1 | n | n | 98 | n | n | n | 127 | 106
CCC(C)C(NS(=O)(=O)c1ccc(C)cc1)C(=O)Oc1ccc2c3c(c(=O)oc2c1)CCC3 (configuration not stated) | n | n | 21 | n | n | n | 43 | 37 | EDANS interf=n
C=CCNC(=O)c1cc2cc(Cl)ccc2nc1N | n | n | 18 | n | n | n | 16 | 14
COCCCNC(=O)C[C@H]1C[C@@]2(C(=O)OC)C(=C[C@H](COCc3ccccc3)O[C@@H]2C)N(Cc2ccccc2)C1=O | n | x | n | n | n | n | x | x
NC(=O)c1ccsc1NC(=O)COC(=O)c1cc(Cl)ccc1O | n | n | 76 | n | n | n | 90 | 91
COc1ccc(-c2cc(C(=O)OCC(=O)NC3CC3)c3ccccc3n2)cc1 | n | n | 16 | n | n | n | n | 9.7
CN(C)c1ccc(C(=O)NC2CCCCN(Cc3ccc(Cl)cc3)C2=O)cc1 (configuration not stated) | n | x | n | n | n | n | x | x
Nc1nc(NCCc2ccccc2)nc(NCc2ccccc2)c1[N+](=O)[O-] | n | n | n | n | n | n | x | x
CCc1ccccc1N(CC(=O)N/N=C/c1ccc(OC(=O)OC)c(OC)c1)S(C)(=O)=O | n | n | n | n | n | n | x | x
CCC(C)NCC(=O)Nc1ccc(-c2nc3cc(NC(=O)CNC(C)CC)ccc3o2)cc1 (configuration not stated) | n | n | n | n | n | n | x | x
O=S(=O)(NCCCCCNS(=O)(=O)c1ccc(F)cc1)c1ccc(F)cc1 | n | n | n | n | n | n | x | x
COc1ccc(OC)c(/C=C/C(=O)OCC(=O)NCc2ccco2)c1 | n | n | 23 | n | n | n | 17 | 14 | EDANS interf=n
CCC(CC)COC(=O)C1=C(C)NC(=O)NC1c1cc(OC)ccc1OC (configuration not stated) | n | n | 52 | n | n | n | n | n
